Laboratory results published in ChEMBL document CHEMBL2407062, “Synthesis and anticancer activities of 5,6,7-trimethoxy-N-phenyl(ethyl)-4-aminoquinazoline derivatives” (Eur J Med Chem, 2013).
Activity calls are given as the source filed them. The rule behind the calls is not given here.

Key:
[1] = tested on: PC-3; test: Induction of apoptosis in human PC3 cells assessed as apoptotic rate at 1 to 10 uM by annexin-V FITC and propidium iodide staining-based FACS flow cytometric analysis; format: functional, cell-based; details: TDE = time-dependent effect
Outline: (§1)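 PC3 cells exposed to 1, 5 or 10 μM for 24, 48 or 72 h. Controls were 0.1% DMSO and HCPT 10 μM. Cells at 1 × 10⁶/mL washed twice with cold PBS, resuspended in binding buffer, stained with annexin V-FITC and PI. Apoptosis ratio is the sum of early (annexin+/PI−) and late (annexin+/PI+) fractions.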

[2] = tested on: PC-3; test: Induction of apoptosis in human PC3 cells assessed as apoptotic rate after 24 to 72 hrs by annexin-V FITC and propidium iodide staining-based FACS flow cytometric analysis; format: functional, cell-based; outline: as §1
[3] = tested on: PC-3; test: Induction of apoptosis in human PC3 cells assessed as apoptotic rate at 10 uM after 72 hrs by annexin-V FITC and propidium iodide staining-based FACS flow cytometric analysis relative to control; format: functional
Outline: (§2)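 PC3 cells (RPMI 1640 with 10% heat-inactivated FBS, 37 °C, 5% CO2) exposed to compound for 24, 48 or 72 h; 0.1% DMSO as negative control. Cells at 1 × 10⁶/mL washed twice in cold PBS, resuspended in binding buffer, stained with Annexin V-FITC and PI. Apoptosis ratio is early (Annexin+/PI−) plus late (Annexin+/PI+) apoptotic cells.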

[4] = tested on: PC-3; test: Induction of apoptosis in human PC3 cells assessed as apoptotic rate at 5 uM after 72 hrs by annexin-V FITC and propidium iodide staining-based FACS flow cytometric analysis relative to control; format: functional; outline: as §1
[5] = tested on: PC-3; test: Induction of apoptosis in human PC3 cells assessed as apoptotic rate at 1 uM after 72 hrs by annexin-V FITC and propidium iodide staining-based FACS flow cytometric analysis relative to control; format: functional; outline: as §1
[6] = tested on: PC-3; test: Induction of apoptosis in human PC3 cells assessed as apoptotic rate at 10 uM after 48 hrs by annexin-V FITC and propidium iodide staining-based FACS flow cytometric analysis relative to control; format: functional; outline: as §2
[7] = tested on: PC-3; test: Induction of apoptosis in human PC3 cells assessed as apoptotic rate at 5 uM after 48 hrs by annexin-V FITC and propidium iodide staining-based FACS flow cytometric analysis relative to control; format: functional; outline: as §1
[8] = tested on: PC-3; test: Induction of apoptosis in human PC3 cells assessed as apoptotic rate at 1 uM after 48 hrs by annexin-V FITC and propidium iodide staining-based FACS flow cytometric analysis relative to control; format: functional; outline: as §1
[9] = tested on: PC-3; test: Induction of apoptosis in human PC3 cells assessed as apoptotic rate at 10 uM after 24 hrs by annexin-V FITC and propidium iodide staining-based FACS flow cytometric analysis relative to control; format: functional; outline: as §2
[10] = tested on: PC-3; test: Induction of apoptosis in human PC3 cells assessed as apoptotic rate at 5 uM after 24 hrs by annexin-V FITC and propidium iodide staining-based FACS flow cytometric analysis relative to control; format: functional; outline: as §1
[11] = tested on: PC-3; test: Induction of apoptosis in human PC3 cells assessed as apoptotic rate at 1 uM after 24 hrs by annexin-V FITC and propidium iodide staining-based FACS flow cytometric analysis relative to control; format: functional; outline: as §1
[12] = tested on: PC-3; test: Induction of apoptosis in human PC3 cells assessed as DNA fragmentation at 10 uM by agarose gel electrophoretic analysis; format: functional, cell-based
Outline: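 PC3 cells treated at 10 μM. Apoptotic DNA fragments extracted, run on agarose gel electrophoresis, stained with Gold View.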

[13] = tested on: PC-3; test: Induction of apoptosis in human PC3 cells assessed as apoptotic cells at 10 uM after 72 hrs by Hoechst 33258 staining-based fluorescence microscopic analysis; format: functional, cell-based
Outline: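 PC3 cells treated at 1 and 10 μM for 72 h, then stained with Hoechst 33258 and viewed by fluorescence microscopy. DMSO negative control; HCPT 10 μM for 72 h positive control. Bright blue condensed nuclei were scored as apoptotic.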

[14] = tested on: PC-3; test: Induction of necrosis in human PC3 cells at 10 uM after 72 hrs by AO/EB staining-based fluorescence microscopic analysis; format: cell-based; details: pc-3, 72 h
Outline: (§3)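 PC3 cells seeded at 5 × 10⁴ cells/mL on cover slips, then given fresh medium with 10% FBS plus compound, 10 μM for 24–72 h. HCPT 10 μM positive control. Stained with AO/EB (100 μg/mL) and examined by fluorescence microscopy. Green: live; green-yellow: early apoptotic; orange fragments: late apoptotic; orange without condensed chromatin: necrotic.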

[15] = tested on: PC-3; test: Induction of apoptosis in human PC3 cells assessed as late apoptotic cells at 10 uM after 72 hrs by AO/EB staining-based fluorescence microscopic analysis; format: functional, cell-based; outline: as §3
[16] = tested on: PC-3; test: Induction of apoptosis in human PC3 cells assessed as cell budding at 10 uM after 24 to 72 hrs by AO/EB staining-based fluorescence microscopic analysis; format: functional; outline: as §3
[17] = tested on: PC-3; test: Induction of apoptosis in human PC3 cells assessed as membrane blebbing at 10 uM after 24 to 72 hrs by AO/EB staining-based fluorescence microscopic analysis; format: functional, cell-based; outline: as §3
[18] = tested on: PC-3; test: Induction of apoptosis in human PC3 cells assessed as pycnosis at 10 uM after 24 to 72 hrs by AO/EB staining-based fluorescence microscopic analysis; format: functional, cell-based; outline: as §3
[19] = tested on: PC-3; test: Induction of apoptosis in human PC3 cells at 10 uM after 24 to 72 hrs by AO/EB staining-based fluorescence microscopic analysis; format: functional, cell-based; outline: as §3
[20] = tested on: Bcap37; test: Growth inhibition of human Bcap37 cells after 72 hrs by MTT assay; format: functional, cell-based; details: Bcap37, 72 h
Outline: (§4)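 Cells in RPMI 1640 with 10% heat-inactivated FBS, 37 °C, 5% CO2. Seeded at 2 × 10³ cells per well. Compounds dissolved in DMSO, diluted in medium, tested at 1–100 μM for 72 h; 0.1% DMSO control. MTT read-out, absorbance at 595 nm. Mean ± SD of triplicate experiments. IC50 taken from the dose–response curve.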

[21] = tested on: BGC-823; test: Growth inhibition of human BGC823 cells after 72 hrs by MTT assay; format: functional, cell-based; details: BGC-823, 72 h; outline: as §4
[22] = tested on: PC-3; test: Growth inhibition of human PC3 cells after 72 hrs by MTT assay; format: functional, cell-based; details: PC-3, 72 h; outline: as §4
[23] = tested on: Bcap37; test: Growth inhibition of human Bcap37 cells at 10 uM after 72 hrs by MTT assay relative to control; format: functional; details: Homo sapiens, Bcap37, 72 h; read-out: GI; outline: as §4
[24] = tested on: Bcap37; test: Growth inhibition of human Bcap37 cells at 1 uM after 72 hrs by MTT assay relative to control; format: functional; details: Homo sapiens, Bcap37, 72 h; read-out: GI; outline: as §4
[25] = tested on: BGC-823; test: Growth inhibition of human BGC823 cells at 10 uM after 72 hrs by MTT assay relative to control; format: functional; details: BGC-823, 72 h, read-out: GI; outline: as §4
[26] = tested on: BGC-823; test: Growth inhibition of human BGC823 cells at 1 uM after 72 hrs by MTT assay relative to control; format: functional; details: BGC-823, 72 h, read-out: GI; outline: as §4
[27] = tested on: PC-3; test: Growth inhibition of human PC3 cells at 1 uM after 72 hrs by MTT assay relative to control; format: functional; details: Homo sapiens, PC-3, 72 h; read-out: GI; outline: as §4
[28] = tested on: PC-3; test: Growth inhibition of human PC3 cells at 10 uM after 72 hrs by MTT assay relative to control; format: functional; details: Homo sapiens, PC-3, 72 h; read-out: GI; outline: as §4
[29] = target: T1, Mitogen-activated protein kinase; ERK1/ERK2 (Homo sapiens) (UniProt P27361+P28482); test: Inhibition of EGF-induced ERK1/2 phosphorylation in human PC3 cells at 1.28 uM incubated for 60 mins prior to EGF-treatment measured after 10 mins by Western blotting analysis; format: cell-based; details: PC-3
Outline: (§5)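 PC3 cells grown 36–48 h in RPMI 1640 with 10% FBS at 37 °C, then serum-starved 24 h. Treated with compound for 60 min, then EGF 10 ng/mL for 10 min; quenched on ice. Cells washed with cold PBS and lysed in NP-40/SDS buffer with Na3VO4 and NaF. Run on 10% SDS-PAGE, PVDF blot probed for pERK1/2 with actin as loading control, ECL detection.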

[30] = target: T1, Mitogen-activated protein kinase; ERK1/ERK2 (Homo sapiens); test: Inhibition of EGF-induced ERK1/2 phosphorylation in human PC3 cells at 10 uM incubated for 60 mins prior to EGF-treatment measured after 10 mins by Western blotting analysis; format: cell-based; details: PC-3; outline: as §5
[31] = tested on: PC-3; test: Induction of apoptosis in human PC3 cells assessed as apoptotic rate at 30 uM after 72 hrs by annexin-V FITC and propidium iodide staining-based FACS flow cytometric analysis relative to control; format: functional; outline: as §2
[32] = tested on: PC-3; test: Induction of apoptosis in human PC3 cells assessed as apoptotic rate at 20 uM after 72 hrs by annexin-V FITC and propidium iodide staining-based FACS flow cytometric analysis relative to control; format: functional; outline: as §2
[33] = tested on: PC-3; test: Induction of apoptosis in human PC3 cells assessed as apoptotic rate at 30 uM after 48 hrs by annexin-V FITC and propidium iodide staining-based FACS flow cytometric analysis relative to control; format: functional; outline: as §2
[34] = tested on: PC-3; test: Induction of apoptosis in human PC3 cells assessed as apoptotic rate at 20 uM after 48 hrs by annexin-V FITC and propidium iodide staining-based FACS flow cytometric analysis relative to control; format: functional; outline: as §2
[35] = tested on: PC-3; test: Induction of apoptosis in human PC3 cells assessed as apoptotic rate at 30 uM after 24 hrs by annexin-V FITC and propidium iodide staining-based FACS flow cytometric analysis relative to control; format: functional; outline: as §2
[36] = tested on: PC-3; test: Induction of apoptosis in human PC3 cells assessed as apoptotic rate at 20 uM after 24 hrs by annexin-V FITC and propidium iodide staining-based FACS flow cytometric analysis relative to control; format: functional; outline: as §2
[37] = tested on: PC-3; test: Induction of apoptosis in human PC3 cells assessed as compact nucleus at 10 uM after 72 hrs by Hoechst 33258 staining-based fluorescence microscopic analysis; format: functional, cell-based
Outline: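 PC3 cells treated 72 h, then stained with Hoechst 33258 and viewed by fluorescence microscopy. DMSO served as negative control. Live nuclei scored as uniformly light blue; apoptotic nuclei bright blue with condensed chromatin and karyopyknosis.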

[38] = tested on: PC-3; test: Induction of apoptosis in human PC3 cells assessed as pycnosis at 10 uM after 48 hrs by AO/EB staining-based fluorescence microscopic analysis; format: functional, cell-based
Outline: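 PC3 cells seeded at 5 × 10⁴ cells/mL on sterile coverslips. Medium replaced with fresh medium plus 10% FBS containing compound, treated 24–72 h. Coverslips inverted onto acridine orange/ethidium bromide stain ([…] as printed) and read by fluorescence microscopy. Live cells scored green, early apoptotic green-yellow, late apoptotic orange, necrotic orange without condensed chromatin.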

T1 sequence (P27361 whole entry, looked up): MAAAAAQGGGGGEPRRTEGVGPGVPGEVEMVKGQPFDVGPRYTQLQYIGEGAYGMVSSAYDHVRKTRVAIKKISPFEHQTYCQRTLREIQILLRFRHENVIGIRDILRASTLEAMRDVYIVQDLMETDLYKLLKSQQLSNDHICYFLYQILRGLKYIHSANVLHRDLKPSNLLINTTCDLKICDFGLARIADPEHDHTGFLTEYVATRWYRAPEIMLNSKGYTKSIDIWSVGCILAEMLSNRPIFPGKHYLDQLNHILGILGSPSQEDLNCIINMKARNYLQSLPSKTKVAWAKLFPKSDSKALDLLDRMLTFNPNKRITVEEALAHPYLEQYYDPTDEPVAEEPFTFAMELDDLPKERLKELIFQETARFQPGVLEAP
T1 sequence (P28482 whole entry, looked up): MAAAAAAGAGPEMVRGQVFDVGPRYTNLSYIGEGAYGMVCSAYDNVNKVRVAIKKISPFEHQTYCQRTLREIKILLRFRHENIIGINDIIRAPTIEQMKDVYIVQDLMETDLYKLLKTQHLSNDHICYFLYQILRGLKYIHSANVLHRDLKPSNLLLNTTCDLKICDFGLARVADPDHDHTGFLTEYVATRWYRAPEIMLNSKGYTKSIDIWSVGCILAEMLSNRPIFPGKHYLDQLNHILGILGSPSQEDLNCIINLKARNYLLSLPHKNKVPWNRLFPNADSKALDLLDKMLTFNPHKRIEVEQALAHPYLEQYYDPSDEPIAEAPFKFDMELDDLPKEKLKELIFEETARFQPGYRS

SMILES: COc1cc2ncnc(NCCc3ccccc3F)c2c(OC)c1OC
- Activity [1]: tde
- Activity [2]: Dose-dependent effect
- Activity [3]: 31.8%
- Activity [4]: 19.8%
- Activity [5]: 11.6%
- Activity [6]: 16.4%
- Activity [7]: 11.1%
- Activity [8]: 9.5%
- Activity [9]: 10.9%
- Activity [10]: 8.2%
- Activity [11]: 5.1%
- Activity [12]: Active
- Activity [13]: Active
- Activity [14]: Non-toxic
- Activity [15]: Active
- Activity [16]: Active
- Activity [17]: Active
- Activity [18]: Active
- Activity [19]: Active
- IC50 [20]: 3.1 µM
- IC50 [21]: 3.2 µM
- IC50 [22]: 6.2 µM
- inhibition of growth at 10 µM [23]: 90.4%
- inhibition of growth at 1 µM [24]: 46.5%
- inhibition of growth at 10 µM [25]: 88.2%
- inhibition of growth at 1 µM [26]: 38.7%
- inhibition of growth at 1 µM [27]: 22.6%
- inhibition of growth at 10 µM [28]: 90.6%
- inhibition [29]: Active
- inhibition [30]: Active

SMILES: CC[C@@]1(O)C(=O)OCc2c1cc1n(c2=O)Cc2cc3cc(O)ccc3nc2-1 [HYDROXYCAMPTOTHECIN]
- Activity [31]: 38.2%
- Activity [32]: 19.8%
- Activity [33]: 12.8%
- Activity [34]: 11.9%
- Activity [35]: 11.9%
- Activity [36]: 7.4%
- Activity [3]: 17%
- Activity [6]: 8.3%
- Activity [9]: 5.7%
- Activity [37]: Active
- Activity [38]: Active
